≈ marks a conversion by molar mass, not a printed value. Calls of active or inactive are those of the source. The calls are words filed in the database; no cut-off is given here.
What was measured:
Mus musculus = test: Toxicity in ICR mouse at 250 mg/kg, iv after 21 to 22 days; format: organism-based; details: in vivo
Acinetobacter baumannii [1] = test: Antibacterial activity against Acinetobacter baumannii ARC 3486 after 18 hrs by broth microdilution method; format: functional; details: ARC 3486, 18 h
Acinetobacter baumannii [2] = test: Antibacterial activity against Acinetobacter baumannii ATCC 17961 infected in ICR mouse assessed as mouse survival rate at 5 mg/kg, iv administered at 30 mins and 24.5 hrs post infection measured 7 days post infection relative to vehicle-treated control; format: functional; details: ATCC 17961, iv
Outline: (§1)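 Sepsis model in 6- to 8-week-old female ICR mice infected intraperitoneally with A. baumannii ATCC 17961. Treatment given intravenously at 30 min and again at 24.5 h after infection, at 25, 10 or 5 mg/kg. Saline vehicle group as control. Five mice per dose group and six in the vehicle group. Read-out was survival.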

Staphylococcus aureus [3] = test: Antibacterial activity against Staphylococcus aureus SG511 after 18 hrs by broth microdilution method; format: functional; details: SG511, 18 h
Staphylococcus aureus [4] = test: Antibacterial activity against Staphylococcus aureus ATCC 11632 after 18 hrs by broth microdilution method; format: functional; details: ATCC 11632, 18 h
Acinetobacter baumannii [5] = test: Antibacterial activity against Acinetobacter baumannii ATCC 17961 infected in ICR mouse assessed as mouse survival rate at 25 mg/kg, iv administered at 30 mins and 24.5 hrs post infection measured 7 days post infection relative to vehicle-treated control; format: functional; details: ATCC 17961, iv; outline: as §1
Acinetobacter baumannii [6] = test: Antibacterial activity against Acinetobacter baumannii ATCC BAA 1793 after 18 hrs by broth microdilution method; format: functional; details: ATCC BAA 1793, 18 h
Acinetobacter baumannii [7] = test: Antibacterial activity against Acinetobacter baumannii ATCC 17961 after 18 hrs by broth microdilution method; format: functional; details: ATCC 17961, 18 h
Acinetobacter baumannii [8] = test: Antibacterial activity against Acinetobacter baumannii ATCC BAA 1710 after 18 hrs by broth microdilution method; format: functional; details: ATCC BAA 1710, 18 h
Acinetobacter baumannii [9] = test: Antibacterial activity against Acinetobacter baumannii ARC 3484 after 18 hrs by broth microdilution method; format: functional; details: ARC 3484, 18 h
Acinetobacter baumannii [10] = test: Antibacterial activity against Acinetobacter baumannii ATCC BAA 1800 after 18 hrs by broth microdilution method; format: functional; details: ATCC BAA 1800, 18 h
Acinetobacter baumannii [11] = test: Antibacterial activity against Acinetobacter baumannii ATCC 19606 after 18 hrs by broth microdilution method; format: functional; details: ATCC 19606, 18 h
Burkholderia multivorans = test: Antibacterial activity against Burkholderia multivorans AU0100 after 18 hrs by broth microdilution method; format: functional; details: AU0100, 18 h
Acinetobacter baumannii [12] = test: Antibacterial activity against Acinetobacter baumannii ARC 5079 after 18 hrs by broth microdilution method; format: functional; details: ARC 5079, 18 h
Acinetobacter baumannii [13] = test: Antibacterial activity against Acinetobacter baumannii ATCC 17961 infected in ICR mouse assessed as mouse survival rate at 10 mg/kg, iv administered at 30 mins and 24.5 hrs post infection measured 7 days post infection relative to vehicle-treated control; format: functional; details: ATCC 17961, iv; outline: as §1
Acinetobacter baumannii [14] = test: Antibacterial activity against Acinetobacter baumannii ARC 5081 after 18 hrs by broth microdilution method; format: functional; details: ARC 5081, 18 h
Acinetobacter baumannii [15] = test: Antibacterial activity against Acinetobacter baumannii ATCC BAA 1797 after 18 hrs by broth microdilution method; format: functional; details: ATCC BAA 1797, 18 h
Pseudomonas aeruginosa = test: Antibacterial activity against Pseudomonas aeruginosa PAO1 after 18 hrs by broth microdilution method; format: functional; details: PAO1, 18 h
Escherichia coli = test: Antibacterial activity against Escherichia coli DCO after 18 hrs by broth microdilution method; format: functional
[16] = Binding affinity to ferric ion
[17] = Binding affinity to ferric ion at 5 mg after 18 hrs by LC-MS analysis
Outline: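 Ferric complex made by adding Fe(acac)3 (1.1 mg) in MeOH (1 mL) to conjugate (5.0 mg) in MeOH (1 mL). Analysed by LC on a C18 column (2.2 μm particles) at 40 °C, with a water/acetonitrile mobile phase. UV-vis diode-array detection over 190−400 nm, plus MS.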

Acinetobacter baumannii [18] = test: Antibacterial activity against Acinetobacter baumannii ATCC 17961 infected in ICR mouse assessed as mouse survival rate at 50 mg/kg, iv administered at 30 mins and 24.5 hrs post infection measured 7 days post infection; format: functional, organism-based
Outline: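 Female ICR mice, 6 to 8 weeks old, infected intraperitoneally with A. baumannii ATCC 17961 (sepsis model). Treatments were given intravenously at 30 min and 24.5 h after infection, with saline as vehicle. Survival was scored as the fraction of mice alive per group (3 to 6 mice per group).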

Row | MIC (Acinetobacter baumannii [1]) | MIC (Acinetobacter baumannii [6]) | MIC (Acinetobacter baumannii [7]) | MIC (Acinetobacter baumannii [8]) | MIC (Acinetobacter baumannii [9]) | MIC (Acinetobacter baumannii [10]) | MIC (Acinetobacter baumannii [12]) | MIC (Acinetobacter baumannii [14]) | MIC (Acinetobacter baumannii [15]) | Structure (SMILES) | MIC (Staphylococcus aureus [3]) | MIC (Staphylococcus aureus [4]) | MIC (Acinetobacter baumannii [11]) | MIC (Burkholderia multivorans) | MIC (Pseudomonas aeruginosa) | MIC (Escherichia coli) | also measured
1 |  |  |  |  |  |  |  |  |  | CCCCCCCCCC(=O)N[C@@H](Cc1c[nH]c2ccccc12)C(=O)N[C@H](CC(N)=O)C(=O)N[C@@H](CC(=O)O)C(=O)N[C@@H]1C(=O)NCC(=O)N[C@@H](CCCNC(=O)CCCC(=O)N(O)CCCCCNC(=O)CCC(=O)N(CCCCNC(=O)c2cccc(O)c2O)CCCNC(=O)c2cccc(O)c2O)C(=O)N[C@@H](CC(=O)O)C(=O)N[C@H](C)C(=O)N[C@@H](CC(=O)O)C(=O)NCC(=O)N[C@H](CO)C(=O)N[C@@H]([C@@H](C)CC(=O)O)C(=O)N[C@@H](CC(=O)c2ccccc2N)C(=O)O[C@@H]1C [listing 1 of 2 here] |  |  |  |  |  |  | Activity (Mus musculus): Non-Toxic
2 | > 50 µM | > 50 µM | > 50 µM | > 50 µM | > 50 µM | > 50 µM | > 50 µM | > 50 µM | > 50 µM | CCCCCCCCCC(=O)N[C@@H](Cc1c[nH]c2ccccc12)C(=O)N[C@@H](CC(N)=O)C(=O)N[C@@H](CC(=O)O)C(=O)N[C@@H]1C(=O)NCC(=O)N[C@@H](CCCNC(=O)CCCC(=O)N(CCCCCNC(=O)CCC(=O)N(CCCCNC(=O)c2cccc(OCc3ccccc3)c2OCc2ccccc2)CCCNC(=O)c2cccc(OCc3ccccc3)c2OCc2ccccc2)OCc2ccccc2)C(=O)N[C@@H](CC(=O)O)C(=O)N[C@H](C)C(=O)N[C@@H](CC(=O)O)C(=O)NCC(=O)N[C@H](CO)C(=O)N[C@@H]([C@@H](C)CC(=O)O)C(=O)N[C@@H](CC(=O)c2ccccc2N)C(=O)O[C@@H]1C |  |  | > 50 µM |  |  |  | Activity [16]: inactive
3 |  |  |  |  |  |  |  |  |  | CCCCCCCCCC(=O)N[C@@H](Cc1c[nH]c2ccccc12)C(=O)N[C@@H](CC(N)=O)C(=O)N[C@@H](CC(=O)O)C(=O)N[C@@H]1C(=O)NCC(=O)N[C@@H](CCCNC(=O)CCCC(=O)N(O)CCCCCNC(=O)CCC(=O)N(CCCCNC(=O)c2cccc(O)c2O)CCCNC(=O)c2cccc(O)c2O)C(=O)N[C@@H](CC(=O)O)C(=O)N[C@H](C)C(=O)N[C@@H](CC(=O)O)C(=O)NCC(=O)N[C@H](CO)C(=O)N[C@@H]([C@@H](C)CC(=O)O)C(=O)N[C@@H](CC(=O)c2ccccc2N)C(=O)O[C@@H]1C |  |  |  |  |  |  | Activity [17]: Active
4 | > 50 µM | > 50 µM | 1.7 µM (≈ 0.996 µg/mL) | > 50 µM | > 27 µM | > 50 µM | > 50 µM | > 50 µM | 27 µM (≈ 15.8 µg/mL) | NCC[C@H](O)C(=O)N[C@@H]1C[C@H](N)[C@@H](O[C@H]2O[C@H](CN)[C@@H](O)[C@H](O)[C@H]2O)[C@H](O)[C@H]1O[C@H]1O[C@H](CO)[C@@H](O)[C@H](N)[C@H]1O [AMIKACIN] |  |  | 3.4 µM (≈ 1.99 µg/mL) |  |  |  | 
5 | > 100 µM | > 100 µM | > 100 µM | > 100 µM | > 100 µM | > 100 µM | > 100 µM | > 100 µM | > 100 µM | CCCCCCCCCC(=O)N[C@@H](Cc1c[nH]c2ccccc12)C(=O)N[C@@H](CC(N)=O)C(=O)N[C@@H](CC(=O)O)C(=O)N[C@@H]1C(=O)NCC(=O)N[C@@H](CCCN)C(=O)N[C@@H](CC(=O)O)C(=O)N[C@H](C)C(=O)N[C@@H](CC(=O)O)C(=O)NCC(=O)N[C@H](CO)C(=O)N[C@@H]([C@H](C)CC(=O)O)C(=O)N[C@@H](CC(=O)c2ccccc2N)C(=O)O[C@@H]1C [DAPTOMYCIN] | 0.05 µM (≈ 0.081 µg/mL) | 0.4 µM (≈ 0.648 µg/mL) |  | > 100 µM | > 100 µM | > 100 µM | Activity (Acinetobacter baumannii [18]): inactive

Row | Structure (SMILES) | MIC (Acinetobacter baumannii [1]) | MIC (Acinetobacter baumannii [6]) | MIC (Acinetobacter baumannii [7]) | MIC (Acinetobacter baumannii [8]) | MIC (Acinetobacter baumannii [9]) | MIC (Acinetobacter baumannii [10]) | MIC (Acinetobacter baumannii [12]) | MIC (Acinetobacter baumannii [14]) | MIC (Acinetobacter baumannii [15]) | MIC (Staphylococcus aureus [3]) | MIC (Staphylococcus aureus [4]) | MIC (Acinetobacter baumannii [11]) | MIC (Burkholderia multivorans) | MIC (Pseudomonas aeruginosa) | MIC (Escherichia coli) | also measured
6 | CCCCCCCCCC(=O)N[C@@H](Cc1c[nH]c2ccccc12)C(=O)N[C@H](CC(N)=O)C(=O)N[C@@H](CC(=O)O)C(=O)N[C@@H]1C(=O)NCC(=O)N[C@@H](CCCNC(=O)CCCC(=O)N(O)CCCCCNC(=O)CCC(=O)N(CCCCNC(=O)c2cccc(O)c2O)CCCNC(=O)c2cccc(O)c2O)C(=O)N[C@@H](CC(=O)O)C(=O)N[C@H](C)C(=O)N[C@@H](CC(=O)O)C(=O)NCC(=O)N[C@H](CO)C(=O)N[C@@H]([C@@H](C)CC(=O)O)C(=O)N[C@@H](CC(=O)c2ccccc2N)C(=O)O[C@@H]1C [listing 2 of 2 here] | 0.4 µM (≈ 0.934 µg/mL) | 0.8 µM (≈ 1.87 µg/mL) | 0.4 µM (≈ 0.934 µg/mL) | 0.8 µM (≈ 1.87 µg/mL) | 0.4 µM (≈ 0.934 µg/mL) | 0.8 µM (≈ 1.87 µg/mL) | 0.8 µM (≈ 1.87 µg/mL) | 0.4 µM (≈ 0.934 µg/mL) | 0.8 µM (≈ 1.87 µg/mL) | 6 µM (≈ 14 µg/mL) | 12.5 µM (≈ 29.2 µg/mL) | 0.8 µM (≈ 1.87 µg/mL) | > 100 µM | > 100 µM | > 100 µM | survival at 5 mg/kg (Acinetobacter baumannii [2]): 20%; survival at 25 mg/kg (Acinetobacter baumannii [5]): 80%; survival at 10 mg/kg (Acinetobacter baumannii [13]): 80%
7 | O=C(O)c1cn(C2CC2)c2cc(N3CCNCC3)c(F)cc2c1=O [CIPROFLOXACIN] | > 25 µM | > 25 µM | 0.2 µM (≈ 0.0663 µg/mL) | > 25 µM | > 25 µM | > 25 µM | > 25 µM | > 25 µM | > 25 µM | 0.5 µM (≈ 0.166 µg/mL) | 0.5 µM (≈ 0.166 µg/mL) | 0.8 µM (≈ 0.265 µg/mL) | > 25 µM | 0.5 µM (≈ 0.166 µg/mL) | 0.5 µM (≈ 0.166 µg/mL) | 

Reference: ChEMBL document CHEMBL4014288, “Targeted Antibiotic Delivery: Selective Siderophore Conjugation with Daptomycin Confers Potent Activity against Multidrug Resistant Acinetobacter baumannii Both in Vitro and in Vivo” (J Med Chem, 2017)
